The text below walks through data of ChEMBL document CHEMBL3272308, “Pharmacological effects of introducing a double bond into a binding site of oxytocin. Analogues with L-3,4-dehydroproline in position 7” (1977).

One assay is filed under the species Gallus gallus. Put plainly: Vasodepressor activity in fowl. The class given is functional.
For assay [1], the species on record is Rattus norvegicus. Put plainly: Antidiuretic activity in rat. Type of assay: functional, Urine.
The species named for assay [2] is Rattus norvegicus. In words: Pressor activity in rat. The class given is functional.
Assay [3] is filed under the species Rattus norvegicus. Put plainly: Activity at uterotonic receptor in rat uterus assessed as uterotonic activity. Type of assay: tissue-based. The essentials: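 Isolated female rat uterine horn in the bathing fluid used for the oxytocic assay. Isometric contractions were recorded at a baseline tension of 1 g. Cumulative dose-response curves (van Rossum) were built by raising doses geometrically until a maximal response, alternating oxytocin and analogue on the same horn with return to baseline between runs. pD2 is the negative log of the concentration giving 50% of maximum.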

Assay [4] is filed under the species Rattus norvegicus. Put plainly: Ratio of oxytocin to compound for antidiuretic activity in rat. Type of assay: functional, Urine.

*1 amine or outer side, *2 acyl side, *3 side chain or, on linkers, in order; H or OH if unused. Where a SMILES comes first, the peptide text is derived from it. Bridges are numbered along the chain shown (N, C = ends). [ ]: non-standard residue; d: D form. X1 = O=C([C@H](O)CS[*:2])[*:1]; ΔPro = O=C(O)[C@@H]1C=CCN1

`CC[C@H](C)[C@@H]1NC(=O)[C@H](Cc2ccc(O)cc2)NC(=O)[C@@H](N)CSSC[C@@H](C(=O)N2CCC[C@H]2C(=O)N[C@@H](CC(C)C)C(=O)NCC(N)=O)NC(=O)[C@H](CC(N)=O)NC(=O)[C@H](CCC(N)=O)NC1=O` [OXYTOCIN]: the Activity in the assay listed under Gallus gallus was determined as 507 U/mg; in the assay filed under Rattus norvegicus [1], 2.7 U/mg; in the assay filed under Rattus norvegicus [2], 3.1 U/mg; in the assay listed under Rattus norvegicus [3] it was 546 U/mg.
As for `CC[C@H](C)[C@@H]1NC(=O)[C@H](Cc2ccc(O)cc2)NC(=O)[C@H](O)CSSC[C@@H](C(=O)N2CC=C[C@H]2C(=O)N[C@@H](CC(C)C)C(=O)NCC(N)=O)NC(=O)[C@H](CC(N)=O)NC(=O)[C@H](CCC(N)=O)NC1=O` (YIQNC[ΔPro]LG-NH2; linker N-5 via X1), the Activity in the assay filed under Gallus gallus was 1295 U/mg; in the assay filed under Rattus norvegicus [1] it was 76.7 U/mg; in the assay listed under Rattus norvegicus [3] it was 880 U/mg.
As for `CC[C@H](C)[C@@H]1NC(=O)[C@H](Cc2ccc(O)cc2)NC(=O)CCSSC[C@H](C(=O)N2CCC[C@H]2C(=O)N[C@@H](CC(C)C)C(=O)NCC(N)=O)NC(=O)[C@H](CC(N)=O)NC(=O)[C@H](CCC(N)=O)NC1=O`, the Activity in the assay listed under Rattus norvegicus [3] is 803 U/mg.
Turning to `CC[C@H](C)[C@@H]1NC(=O)[C@H](Cc2ccc(O)cc2)NC(=O)CCSSC[C@@H](C(=O)N2CCC[C@H]2C(=O)N[C@@H](CC(C)C)C(=O)NCC(N)=O)NC(=O)[C@H](CC(N)=O)NC(=O)[C@H](CCC(N)=O)NC1=O` [DEMOXYTOCIN], the Activity in the assay listed under Gallus gallus is listed as 975 U/mg; in the assay listed under Rattus norvegicus [1], 19 U/mg; in the assay listed under Rattus norvegicus [2], 1.44 U/mg.
`CC[C@H](C)[C@@H]1NC(=O)[C@H](Cc2ccc(O)cc2)NC(=O)CCSSC[C@@H](C(=O)N2CC=C[C@H]2C(=O)N[C@@H](CC(C)C)C(=O)NCC(N)=O)NC(=O)[C@H](CC(N)=O)NC(=O)[C@H](CCC(N)=O)NC1=O`: the Activity in the assay filed under Gallus gallus amounted to 1008 U/mg; in the assay listed under Rattus norvegicus [1], 23.3 U/mg; in the assay listed under Rattus norvegicus [3] it was 1070 U/mg.
As for `CC[C@H](C)[C@@H]1NC(=O)[C@H](Cc2ccc(O)cc2)NC(=O)[C@@H](N)CSSC[C@@H](C(=O)N2CC=C[C@H]2C(=O)N[C@@H](CC(C)C)C(=O)NCC(N)=O)NC(=O)[C@H](CC(N)=O)NC(=O)[C@H](CCC(N)=O)NC1=O`, the results for the Activity in the assay listed under Gallus gallus, in the assay listed under Rattus norvegicus [1] and in the assay listed under Rattus norvegicus [3] were 548 U/mg, 5.9 U/mg and 1070 U/mg, respectively. In addition, the Ratio in the assay listed under Rattus norvegicus [4] came to 2.
Consider `CC[C@H](C)[C@@H]1NC(=O)[C@H](Cc2ccc(O)cc2)NC(=O)[C@H](O)CSSC[C@@H](C(=O)N2CCC[C@H]2C(=O)N[C@@H](CC(C)C)C(=O)NCC(N)=O)NC(=O)[C@H](CC(N)=O)NC(=O)[C@H](CCC(N)=O)NC1=O` (YIQNCPLG-NH2; linker N-5 via X1), for which the Activity in the assay filed under Gallus gallus amounted to 1778 U/mg; in the assay listed under Rattus norvegicus [1], 16.6 U/mg; in the assay listed under Rattus norvegicus [2] it was 14.7 U/mg; in the assay listed under Rattus norvegicus [3], 1280 U/mg.
